High-throughput results (PubChem BioAssay)
This is a sample that favours compounds with a hit; in the whole collection about 1.9% have one here.
Runt-SMMHC FRET = blocks binding of human RUNX1 Runt domain to CBFb-SMMHC; Q01196+Q13951; Cerulean-Runt/Venus-CBFb-SMMHC FRET ratio 530/480, 1 h; inhibition, % at 20 µM; actives 0.74% (n = 220,000);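 active = mean inhibition across duplicate retests at 20 µM reaching about 50%, limit read from the data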;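 note: inhibitors lower the FRET ratio by blocking Runt binding to CBFb-SMMHC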
Hck Nef HTS = inhibitors of human Hck kinase activated by Nef; inhibition, % at 20 µM; AID 463187; Recombinant Hck-YEEI plus Nef, Z-Lyte FRET kinase assay; actives 0.68% (n = 220,000);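 active = Hck-Nef kinase inhibition above about 50%, limit read from the data; inactive = inhibition below that limit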
Target sequence (P08631 whole entry, looked up): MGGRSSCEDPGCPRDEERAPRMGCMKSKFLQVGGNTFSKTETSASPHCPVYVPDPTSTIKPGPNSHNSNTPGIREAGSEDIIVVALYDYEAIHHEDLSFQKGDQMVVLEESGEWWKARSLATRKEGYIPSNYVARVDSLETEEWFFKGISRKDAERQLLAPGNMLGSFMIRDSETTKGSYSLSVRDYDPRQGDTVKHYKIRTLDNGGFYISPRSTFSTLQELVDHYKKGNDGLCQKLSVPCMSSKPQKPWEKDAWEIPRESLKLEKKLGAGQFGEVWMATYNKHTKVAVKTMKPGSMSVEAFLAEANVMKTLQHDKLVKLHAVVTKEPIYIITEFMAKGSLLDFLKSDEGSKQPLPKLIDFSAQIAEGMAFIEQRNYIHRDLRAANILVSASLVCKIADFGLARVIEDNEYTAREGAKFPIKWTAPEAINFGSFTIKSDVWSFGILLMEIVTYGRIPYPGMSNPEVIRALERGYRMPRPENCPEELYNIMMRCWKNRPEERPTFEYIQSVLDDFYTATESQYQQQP
RanGTP-Imp inh = disruptors of Ran-importin-beta complex formation – biochemical, FRET, CFP-Ran, YFP-importin-beta, homogeneous, primary screen | AID 2216 | actives 1.1% (n = 300,000) | inhibition, % (no concentration beside the values) | cell-free CFP-Ran/YFP-importin-beta FRET ratio;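 active = more than half of the replicate wells show a fall in the fluorescence ratio signal beyond about 16%, limit read from the data, passing the limit was not always enough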
TbHK1 inh = blocks Trypanosoma brucei hexokinase 1 activity | recombinant TbHK1, G6PDH-coupled NADH A340 | inhibition, % at 10 µM | actives 0.11% (n = 220,000) | AID 1430;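 active = inhibition of 50% or more in the single-dose primary screen; inactive = inhibition below 50%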
Runt-CBFb FRET = blocks binding of human RUNX1 Runt domain to CBFb | Cerulean-Runt/Venus-CBFb FRET ratio 530/480, 1 h | inhibition, % at 20 µM | actives 0.46% (n = 220,000);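 active = inhibition over about 50% at 20 µM in the single-dose screen, limit read from the data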
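Schedule: protein complex preformed 1 h, compound exposure 1 h, room temperature, dark; test system: Cerulean-labeled Runt domain protein; amount: 100 nM per protein; buffer or medium: Tris 50 mM pH 7.5, KCl, K2SO4, 0.01% BSA; read-out: loss of energy transfer signal; detection: FRET fluorescence; controls: 5 µM unlabeled CBFb as full-inhibition high control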
Runt-CBFb TRFRET = disrupts human RUNX1 Runt domain binding to CBFb | actives 20% (n = 480) | shares compounds with Runt-CBFb FRET | inhibition, % at 20 µM | TR-FRET RUNX1 Runt domain-CBFb binding; in the data active = inhibition above about 40%
Numbers stand for hits.

How did O=C(c1cccc([N+](=O)[O-])c1)N1CCCN(C(=O)c2cccc([N+](=O)[O-])c2)CC1 do in these assays?
Runt-SMMHC FRET: inactive; Hck Nef HTS: inactive; RanGTP-Imp inh: inactive; TbHK1 inh: inactive; Runt-CBFb FRET: inactive

Results for Oc1ccc(O)c(-c2cnns2)c1 ?
Hck Nef HTS: inactive; RanGTP-Imp inh: inactive; TbHK1 inh: inactive; Runt-CBFb FRET: 70.8; Runt-CBFb TRFRET: inactive

How did CCc1ccc2[nH]c3nc(C)cc(C)c3c(=O)c2c1 do in these assays?
Runt-SMMHC FRET: 82.6; Hck Nef HTS: inactive; RanGTP-Imp inh: inactive; TbHK1 inh: inactive; Runt-CBFb FRET: 57.5; Runt-CBFb TRFRET: inactive

What do the screens show for `FC(F)Oc1ccc(-c2csc(NNC3=NCCCCC3)n2)cc1`?
Runt-SMMHC FRET: inactive; Hck Nef HTS: inactive; RanGTP-Imp inh: inactive; TbHK1 inh: inactive; Runt-CBFb FRET: 55; Runt-CBFb TRFRET: inactive

Results for O=C(CSc1nc2ccccc2s1)Nc1cc(C(=O)O)cc(C(=O)O)c1 ?
Runt-SMMHC FRET: inactive; Hck Nef HTS: inactive; RanGTP-Imp inh: inactive; TbHK1 inh: inactive; Runt-CBFb FRET: 55.2; Runt-CBFb TRFRET: inactive

What do the screens show for `Cc1cc(C)c(C#N)c(Sc2ccc(N)cc2)n1`?
Runt-SMMHC FRET: inactive; Hck Nef HTS: inactive; RanGTP-Imp inh: inactive; TbHK1 inh: inactive; Runt-CBFb FRET: inactive

What do the screens show for `COc1ccc(N2C(=O)C(Cl)=C(Oc3cccc(OC)c3)C2=O)cc1`?
Runt-SMMHC FRET: inactive; Hck Nef HTS: inactive; TbHK1 inh: inactive; Runt-CBFb FRET: 57.4; Runt-CBFb TRFRET: 43.3

How did O=S(=O)(Nc1ccc(-c2nc3cccnc3s2)cc1)c1ccccc1F do in these assays?
Runt-SMMHC FRET: 146; Hck Nef HTS: active; RanGTP-Imp inh: inactive; TbHK1 inh: inactive; Runt-CBFb FRET: 81; Runt-CBFb TRFRET: inactive

What do the screens show for `N#C/C(=C\c1ccncc1)c1nc2ccccc2[nH]1`?
Runt-SMMHC FRET: inactive; Hck Nef HTS: inactive; RanGTP-Imp inh: inactive; TbHK1 inh: inactive; Runt-CBFb FRET: inactive

What do the screens show for `COc1cc(-n2c(N)c(C(=O)NCc3ccco3)c3nc4ccccc4nc32)cc(OC)c1OC`?
Runt-SMMHC FRET: inactive; Hck Nef HTS: inactive; RanGTP-Imp inh: inactive; TbHK1 inh: inactive; Runt-CBFb FRET: inactive

How did CCOc1ccccc1NC(=O)C(OC(=O)c1cc(C)oc1C)c1ccccc1 (stereo not drawn) do in these assays?
Runt-SMMHC FRET: inactive; Hck Nef HTS: inactive; RanGTP-Imp inh: inactive; TbHK1 inh: inactive; Runt-CBFb FRET: 54; Runt-CBFb TRFRET: inactive

What do the screens show for `COCCNC(=O)c1c(N)n(-c2cccc(C)c2)c2nc3ccccc3nc12`?
Runt-SMMHC FRET: 79; Hck Nef HTS: 60; RanGTP-Imp inh: 97; TbHK1 inh: inactive; Runt-CBFb FRET: 60; Runt-CBFb TRFRET: inactive

How did Cc1ccc2cc(C#N)c(NCCNC(=S)NCCCN(C)C)nc2c1C do in these assays?
Runt-SMMHC FRET: inactive; Hck Nef HTS: inactive; RanGTP-Imp inh: inactive; TbHK1 inh: inactive; Runt-CBFb FRET: inactive

How did COc1cc(C(C)=O)ccc1Oc1ncnc2c1cnn2-c1ccc(F)cc1 do in these assays?
Runt-SMMHC FRET: inactive; Hck Nef HTS: inactive; RanGTP-Imp inh: inactive; TbHK1 inh: inactive; Runt-CBFb FRET: inactive

What do the screens show for `COCCCNC(=S)N1CCCN(c2nc3cc(C)ccc3cc2C#N)CC1`?
Runt-SMMHC FRET: inactive; Hck Nef HTS: inactive; RanGTP-Imp inh: inactive; TbHK1 inh: inactive; Runt-CBFb FRET: inactive

How did COc1ccc(CCn2c(=N)c(C(=O)N3CCN(C)CC3)cc3c(=O)n4ccccc4nc32)cc1 do in these assays?
Runt-SMMHC FRET: 124; Hck Nef HTS: inactive; RanGTP-Imp inh: inactive; TbHK1 inh: inactive; Runt-CBFb FRET: 65; Runt-CBFb TRFRET: inactive

What do the screens show for `O=C1CC(C(=O)Nc2cccc3ccccc23)C2(CCCC2)O1` (stereo not drawn)?
Runt-SMMHC FRET: inactive; Hck Nef HTS: inactive; RanGTP-Imp inh: inactive; TbHK1 inh: inactive; Runt-CBFb FRET: inactive

How did CCOCCCNC(=O)c1cc2c(=O)n3cccc(C)c3nc2n1C do in these assays?
Runt-SMMHC FRET: inactive; RanGTP-Imp inh: inactive; Runt-CBFb FRET: inactive

How did Cc1ccc(S(=O)(=O)NC(C(=O)Oc2cc3oc(=O)cc(C)c3cc2Cl)C(C)C)cc1 (stereo not drawn) do in these assays?
Runt-SMMHC FRET: 115; Hck Nef HTS: 100; RanGTP-Imp inh: inconclusive; TbHK1 inh: inactive; Runt-CBFb FRET: 61; Runt-CBFb TRFRET: 53

How did O=C(NNC(=S)NC(=O)c1ccccc1[N+](=O)[O-])c1ccccc1Cl do in these assays?
Runt-SMMHC FRET: inactive; Hck Nef HTS: inactive; RanGTP-Imp inh: inconclusive; TbHK1 inh: inactive; Runt-CBFb FRET: inactive

How did Nc1c(C(=O)NCCN2CCOCC2)c2nc3ccccc3nc2n1-c1ccc2c(c1)OCO2 do in these assays?
Runt-SMMHC FRET: inactive; Hck Nef HTS: inactive; RanGTP-Imp inh: inactive; TbHK1 inh: inactive; Runt-CBFb FRET: inactive

What do the screens show for `O=C(Oc1cc2oc(=O)c3c(c2cc1Cl)CCCC3)c1ccco1`?
Runt-SMMHC FRET: 120; Hck Nef HTS: 83; RanGTP-Imp inh: inactive; TbHK1 inh: inactive; Runt-CBFb FRET: 68; Runt-CBFb TRFRET: inactive

Results for CCCC[C@@H]1CCCO[C@@](C(=O)NCc2ccccn2)(C(F)(F)F)C1 ?
RanGTP-Imp inh: inactive

How did Cc1ccc(CSc2ccc(-c3ccco3)nn2)cc1 do in these assays?
Runt-SMMHC FRET: inactive; Hck Nef HTS: inactive; RanGTP-Imp inh: inactive; TbHK1 inh: inactive; Runt-CBFb FRET: 56; Runt-CBFb TRFRET: inactive

How did CCc1ccccc1NC(=O)NC1CC2CCC(C1)N2Cc1ccco1 (stereo not drawn) do in these assays?
Runt-SMMHC FRET: inactive; Hck Nef HTS: inactive; RanGTP-Imp inh: inactive; TbHK1 inh: inactive; Runt-CBFb FRET: inactive

What do the screens show for `CC(C)Cn1c(N)c(C(=O)NCC2CCCO2)c2nc3ccccc3nc21` (stereo not drawn)?
Runt-SMMHC FRET: 58; Hck Nef HTS: 53; RanGTP-Imp inh: 82; TbHK1 inh: inactive; Runt-CBFb FRET: 52; Runt-CBFb TRFRET: inactive

Results for CC(CCc1ccccc1)NC(=O)CNC(=O)c1ccccc1Br (stereo not drawn) ?
RanGTP-Imp inh: inactive

How did Cc1ccc(S(=O)(=O)N2CCN(CCC#N)CC2)cc1 do in these assays?
Runt-SMMHC FRET: inactive; Hck Nef HTS: inactive; RanGTP-Imp inh: inactive; TbHK1 inh: inactive; Runt-CBFb FRET: inactive

What do the screens show for `CCc1ccc2[nH]cc(S(=O)(=O)c3ccc(C)c(C)c3)c(=O)c2c1`?
RanGTP-Imp inh: inactive

Results for O=C1c2ccccc2-c2c1cccc2C(=O)N(CCO)CCO ?
Runt-SMMHC FRET: inactive; Hck Nef HTS: inactive; RanGTP-Imp inh: inactive; TbHK1 inh: inactive; Runt-CBFb FRET: 75; Runt-CBFb TRFRET: inactive

How did COCCOC(=O)C(C#N)c1nc2ccccc2nc1N1CCN(Cc2ccccc2)CC1 (stereo not drawn) do in these assays?
Runt-SMMHC FRET: 96.9; Hck Nef HTS: inactive; RanGTP-Imp inh: inactive; TbHK1 inh: inactive; Runt-CBFb FRET: 53.4; Runt-CBFb TRFRET: inactive
